# Published values collected from several papers.
# Lines come from different studies, so protocols differ.
Compound,cell line,effect on,technique,concentration,time,quantity,value
COc1cc(/C=N/n2c(C)nc3ccc(Br)cc3c2=O)ccc1OCc1ccc(Cl)cc1,LoVo,cell growth or viability,LDH,200 µg/mL,24 h,viability,80%
CCN(CC)CCNC(=O)c1c(C)[nH]c(/C=C2\C(=O)Nc3ccc(F)cc32)c1C,HT-29,cell growth or viability,,30 µM,,inhibition,59.5%
C=CC(=O)N1CCC[C@@H](n2nc(-c3ccc(Oc4ccccc4)cc3)c3c(N)ncnc32)C1,U2932,cell growth or viability,,,48 h,GI50,5000 nM
COc1cc(NCC(=O)Nn2c(C)nc3ccc(Cl)cc3c2=O)cc(OC)c1OC,LoVo,cell growth or viability,LDH,200 µg/mL,24 h,viability,59.5%
COc1ccc(-c2ccc(-c3ccc(C(=N)N)nc3)s2)cc1,TK-10,cell growth or viability,,,,GI50,1890 nM
C=CC(=O)Nc1cccc(Nc2nc(Nc3ccc(OCCOC)cc3)ncc2F)c1,U2932,cell growth or viability,,,48 h,GI50,4300 nM
COc1ccc2c(c1)C(=NNc1ncnc3cc(OC)c(OC)cc13)C(=O)N2,HT-29,cell growth or viability,,10 µM,,inhibition,20.9%
CCC1=C[C@@H]2CN(C1)Cc1c([nH]c3ccccc13)[C@@](C(=O)OC)(c1cc3c(cc1OC)N(C)[C@H]1[C@@](O)(C(=O)OC)[C@H](OC(C)=O)[C@]4(CC)C=CCN5CC[C@]31[C@@H]54)C2,LLC-PK1,cell growth or viability,,,72 h,IC80,11 nM
COc1cccc(Oc2ccccc2NC(=O)CNC(=O)c2cccc3ccccc23)c1,TK-10,cell growth or viability,SRB,,48 h,GI50,1580 nM
S=C([S][Au-][P+](CCCCCC[P+]([Au-][S]C(=S)n1cccn1)(c1ccccc1)c1ccccc1)(c1ccccc1)c1ccccc1)n1cccn1,TK-10,cell growth or viability,,,,GI50,11000 nM
Cc1ccc2c(c1)C(=NNc1nc3ccccc3n(C)c1=O)C(=O)N2,HT-29,cell growth or viability,,30 µM,,inhibition,47.6%
Cc1c(-c2cccc(C(F)(F)F)c2)sc2[nH]c(=O)n([C@H](C)c3cccc4ccccc34)c(=O)c12,NCI-H1650,cell growth or viability,fluorescence,10 µM,,inhibition,> 80%
COc1cc(/C=N/n2c(C)nc3ccc(C)cc3c2=O)ccc1OCc1ccccc1,LoVo,cell growth or viability,LDH,200 µg/mL,24 h,viability,76.5%
CC(C)(O)[C@H]1CC[C@H](Nc2ccc3ncc(-c4cccc(C(F)(F)F)c4)n3n2)CC1,UMUC3,colony formation,,,,EC50,2200 nM
